Assays:
Rattus norvegicus [1] = assay: Percentage change unpunished lever presses from mean score on 6-8 rats at 5 mg/kg po1h pretest; type: functional
Rattus norvegicus [2] = assay: Percentage change punished lever presses from mean score on 6-8 rats at 5 mg/kg po1h pretest; type: functional
Summary of the method: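 Geller–Seifter conflict test in trained rats, groups of 6–8, oral dosing. Lever pressing for food reward on a multiple schedule: five 3-min VI30 components alternating with five 3-min light-signalled FR5 components, where reward came with footshock (15 ms pulses at 200 ms intervals for 1 s). Punished presses compared with each of 2 preceding vehicle-treated test days by two-way ANOVA of square-root-transformed data.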

`CN1C(=O)CN=C(c2ccccc2)c2cc(Cl)ccc21` [DIAZEPAM] gave a Change (Rattus norvegicus [1]) of -19% and a Change (Rattus norvegicus [2]) of 70%.

Reference: ChEMBL document CHEMBL1131637, “Novel and selective 5-HT2C/2B receptor antagonists as potential anxiolytic agents: synthesis, quantitative structure-activity relationships, and molecular modeling of substituted 1-(3-pyridylcarbamoyl)indolines” (J Med Chem, 1998)
